Compounds with a hit are over-represented: about 1.3% of the library has one in this group of screens.
Lipid droplet: hepatic lipid droplet formation modulation. AML12 mouse hepatocytes, oleate lipid droplets, BODIPY imaging. inhibition, % at 6.5 µM. actives 0.4% (n = 240,000);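 active = lipid droplet intensity inhibited by at least 50%, with more than 500 cells counted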
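Assay system: AML12 mouse liver cells | Compound dosing: One dose, 6.5 µM compound | Read-out basis: Droplet intensity reduction, % inhibition | Measured by: Fluorescence imaging, 20x objective, two fields per well | Schedule: Overnight treatment with compound plus oleate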
procasp7 counter: counter-screen for procaspase-3 activators: activators of human procaspase-7; P55210; recombinant procaspase-7, Ac-DEVD-pNA absorbance 405 nm; D23A/D198A/D206A triple mutant, cannot self-cleave; scale: DMSO 0, 5 µM enzyme 100; activation, % at 8.5 µM; actives 0.093% (n = 330,000); AID 463210;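 active = percent activation above the screen-wide mean plus 3 SD, cut at about 25% in these data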
Target sequence (P55210 whole entry D23A/D198A/D206A): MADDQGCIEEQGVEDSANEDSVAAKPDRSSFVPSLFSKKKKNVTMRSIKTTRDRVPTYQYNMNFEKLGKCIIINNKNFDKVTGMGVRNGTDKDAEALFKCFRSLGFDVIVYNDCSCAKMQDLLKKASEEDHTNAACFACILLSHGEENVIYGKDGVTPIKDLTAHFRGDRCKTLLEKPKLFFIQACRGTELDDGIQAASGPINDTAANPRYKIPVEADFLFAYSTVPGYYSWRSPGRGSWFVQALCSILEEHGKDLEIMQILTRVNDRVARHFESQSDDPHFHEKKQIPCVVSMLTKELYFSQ
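Test system: Procaspase-7 triple mutant (PC-7 D3A). Also added: Ac-DEVD-pNA substrate, 400 µM as added. Schedule: 1 h enzyme–compound preincubation and 2 h substrate reaction, both 25 °C. Signal: p-Nitroaniline absorbance at 405 nm, read at 0 and 120 min. Control set: low DMSO alone, high DMSO plus 5 µM PC-7.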
proCasp3 act: procaspase-3 (human) activation; P42574; activation, % at 8.5 µM; actives 0.11% (n = 330,000); recombinant procaspase-3 D3A, Ac-DEVD-pNA absorbance 405 nm;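 active = activation above the mean of all tested compounds plus 3 SD, cut at about 21% in these data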
Target sequence (P42574 whole entry D9A/D28A/D175A): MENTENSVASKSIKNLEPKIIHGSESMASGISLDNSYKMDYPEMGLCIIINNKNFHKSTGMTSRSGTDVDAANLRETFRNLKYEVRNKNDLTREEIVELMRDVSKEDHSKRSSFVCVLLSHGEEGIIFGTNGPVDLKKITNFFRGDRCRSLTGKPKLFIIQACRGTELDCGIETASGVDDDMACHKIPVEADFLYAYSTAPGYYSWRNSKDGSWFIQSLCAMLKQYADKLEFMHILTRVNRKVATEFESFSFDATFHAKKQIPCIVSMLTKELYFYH
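Technique: 405 nm absorbance of p-nitroaniline, reads at 0 and 120 min; Test system: Procaspase-3 D3A mutant; Incubation: 1 h enzyme-compound preincubation, then 2 h substrate reaction, 25 °C; Repeats: singlicate, each compound tested once; Benchmarks: low control DMSO wells, high control DMSO plus 5 µM PC-3 D3A.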
GRK2 aptamer HTS: blocks RNA aptamer binding to human GRK2; bead flow cytometry, FAM-aptamer displacement from GRK2; inhibition of aptamer binding, % at 10 µM; actives 0.59% (n = 330,000);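 active = inhibition of aptamer binding above 40%, roughly 3 SD of noise, on plates passing a quality check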;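 also: median bead fluorescence of bound FAM aptamer so fluorescent compounds give negative values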
VLA-4 inh: inhibition in a human VLA-4 binding assay; P13612; VLA-4 expressing cells, ligand binding flow cytometry; inhibition, % (about 7 µM as worked out from the volumes in the protocol); actives 0.2% (n = 330,000); in the data active = inhibition above about 50%
JMJD2C inh: human JMJD2C demethylase inhibition | actives 0.069% (n = 330,000) | inhibition, % at 2.35 µM | GST-JMJD2C(1-420) H3K9me3 demethylation, DELFIA europium;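 active = more than half of a compound's replicate wells show inhibition beyond 50%, single wells judged on their own value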;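 also: signal counts dimethyl H3K9 product captured on neutravidin plate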
GRK2 CP1: human GRK2 inhibition confirmation, cherry pick 1. bead-bound GRK2, FAM-aptamer displacement, flow cytometry. shares compounds with GRK2 aptamer HTS. aptamer displacement, % at 10 µM. actives 4% (n = 2,000). AID 504451;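 active = aptamer displacement above 40%, near three times the noise of non-fluorescent compounds, on plates passing quality checks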;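 also: negative values mostly reflect intrinsic compound fluorescence rather than true enhancement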
FAM quench CP1: counter-screen for GRK2 aptamer inhibitors: fluorescent aptamer quenchers; shares compounds with GRK2 aptamer HTS; Carboxyfluorescein RNA aptamer on beads, flow cytometry quenching; active compounds read low; 2,000 tested, under 10 active; AID 504580; fluorescence response (% of DMSO), % at 10 µM;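 active = compounds that quench the bead-bound fluorescent RNA probe, cutting fluorescence to under half of the solvent control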;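 also: counterscreen run without GRK2 so only probe quenching by compound is measured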
GRK2 confirm 2: confirmation of human GRK2 inhibitors binding RNA aptamer site. shares compounds with GRK2 aptamer HTS. bead-bound GRK2, FAM-aptamer displacement, flow cytometry. inhibition of aptamer binding, % at 10 µM. 360 tested, under 10 active. AID 504782;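 active = inhibition of aptamer binding above 40%, about triple the noise seen with nonglowing compounds, on plates passing quality control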;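 also: negative values mostly come from compounds that fluoresce themselves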
FAM quench SP: aptamer fluorescence quenching in GRK2 counter-screen | carboxyfluorescein RNA aptamer beads, flow cytometry quenching; active compounds read low | AID 588494 | shares compounds with GRK2 aptamer HTS | fluorescence response vs DMSO, % at 10 µM | 360 tested, under 10 active;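 active = response vs DMSO under 50%, meaning signal dropped by over half, treated as fluorescence quencher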;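 also: labelled aptamer on streptavidin beads without GRK2 as a quench counter-screen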
Each line names hits and unclear results; the compound was inactive in the other large screens (follow-up assays come after a bar, where shown).

CC(C)(C)c1csc(Sc2ccc([N+](=O)[O-])cn2)n1	none
O=C(C1CCCCCC1)N1CC[C@@H](N2CCC(O)CC2)[C@H](O)C1	none | GRK2 CP1 inactive | FAM quench CP1 inactive
Cc1ccc(NC(=O)CCNC(=O)Cn2ccc3ccccc3c2=O)cc1F	none
O=C(Oc1cc(=O)oc2ccccc12)c1ccccc1	GRK2 aptamer HTS 100 | GRK2 CP1 inactive | FAM quench CP1 inactive
CCOc1ccc(CNC(=S)N/N=C\c2ccc([N+](=O)[O-])cc2)cc1	GRK2 aptamer HTS 64 | GRK2 CP1 inactive | FAM quench CP1 inactive
Cc1nnc(Nc2ccc(C(=O)NCCO)cc2)c2ccccc12	GRK2 aptamer HTS 49 (no result: Lipid droplet) | GRK2 CP1 inactive | FAM quench CP1 inactive
CCNc1nc(SCC(=O)Nc2ccc(Cl)c(Cl)c2)nc(N(C)C)n1	GRK2 aptamer HTS 45 | GRK2 CP1 inactive | FAM quench CP1 inactive
NC(=O)C[C@H](N)c1cn([C@@H](CC(N)=O)C(=O)N2CCNCC2)nn1	GRK2 aptamer HTS 49 (no result: Lipid droplet) | GRK2 CP1 inactive | FAM quench CP1 inactive
COc1ccc(S(=O)(=O)CCC(=O)N(C)c2ccc(OC)cc2OC)cc1	none | GRK2 confirm 2 inactive | FAM quench SP inactive
O=C1CSc2nc3ccccc3n21	none (no result: Lipid droplet)
COc1ccc(/C=C/C(=O)NCCCNC(=O)/C=C/c2ccc(OC)c(OC)c2)cc1OC	none (no result: Lipid droplet)
O=C(NCC1OCCc2ccccc21)c1ccc(NC(=O)c2ccccc2Cl)cc1 (stereo unspecified)	GRK2 aptamer HTS 47.0 | GRK2 confirm 2 inactive | FAM quench SP inactive
CSc1ccc(C2CC(=O)Nc3c2c(=O)n(C)c(=O)n3C)cc1 (stereo unspecified)	GRK2 aptamer HTS 85.0 | GRK2 CP1 inactive | FAM quench CP1 inactive
NC(=O)[C@@H]1CCCNc2c(I)cc([N+](=O)[O-])cc2C(=O)N[C@@H](CCC(=O)O)C(=O)N[C@@H](CO)C(=O)N1	GRK2 aptamer HTS 88.0 | GRK2 CP1 inactive | FAM quench CP1 inactive
COc1cc2c(cc1OC)CN(c1ccc(C(N)=O)cc1[N+](=O)[O-])CC2	none
CCOc1ccc(CCNC(=O)CSc2nnnn2C)cc1OCC	none
Cn1cc(C(=O)c2ccc(Cl)cc2Cl)cc1C(=O)N/N=C(\N)COc1ccccc1	GRK2 aptamer HTS 58.0 | GRK2 CP1 inactive | FAM quench CP1 inactive
COc1ccc([C@@H]2CC=C(C(=O)O)[C@H](c3ccc(Br)cc3)N2S(=O)(=O)c2ccc(C)cc2)cc1OC	none (no result: Lipid droplet)
O=c1cc(-c2ccccc2)[nH]n1-c1nc2ccccc2[nH]1	none (no result: Lipid droplet)
S=C(NCCN(C1CCCCC1)C1CCCC1)Nc1cccc(Cl)c1	none
COc1ccc(NC(=O)CSc2nnc(Cc3ccc(C)cc3)c(=O)n2N)cc1OC	none (no result: Lipid droplet)
CC(=O)c1c(C(C)=O)c(C)n(-c2ccc(C(=O)O)cc2)c1C	none (no result: Lipid droplet)
CC(=O)COc1coc(CN2CCN(c3ccc(F)cc3)CC2)cc1=O	GRK2 aptamer HTS 99.0 | GRK2 CP1 inactive | FAM quench CP1 inactive
CCCC(C)NC(=O)C1c2ccccc2Oc2ccccc21 (stereo unspecified)	none (no result: Lipid droplet)
CCN(C[C@H]1N[C@@](Cc2ccccc2)(C(=O)OC)[C@H]2C(=O)N(Cc3ccccc3)C(=O)[C@@H]12)S(=O)(=O)c1ccc(F)cc1	none (no result: Lipid droplet)
COc1ccc(C(=O)NCCS(=O)(=O)NC(C)c2ccccc2)cc1 (stereo unspecified)	none (no result: Lipid droplet)
COc1cccc(C(=O)NCc2ccc3c(c2)cc(C)n3C)c1	GRK2 aptamer HTS 84 | GRK2 CP1 inactive | FAM quench CP1 inactive
